From paper PMC5741288 (Pain Reports, 2016)

Assay: Treatment-emergent adverse events, tolerability
Format: in vivo, healthy men
Settings: part 1
How it was run: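 Healthy men received single oral tablet doses (part 1: 1–225 mg; part 2: 10, 50 mg) or placebo under double-blind randomisation. Treatment-emergent adverse events were recorded along with clinical laboratory tests, ECG, oral temperature, vital signs and physical examinations, through follow-up.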

**Q.** Which “TEAE Agusia” value (10 mg (N = 6)) does the source give for CC(C)(O)c1ccccc1-c1ccc2[nH]c(/C=C/c3ccc(C(F)(F)F)cc3)nc2c1 [JNJ-39439335, trans-2-(2-{2-[2-(4-Trifluoromethyl-phenyl)-vinyl]-1H-benzimidazol-5-yl}-phenyl)-propan-2-ol] here?
**A.** 0 n (%)

**Q.** What about the “TEAE Back pain” value (10 mg (N = 6)) of the same compound?
**A.** 0 n (%)

**Q.** And the “TEAE Burning sensation” value (10 mg (N = 6))?
**A.** 0 n (%)

**Q.** What about the “TEAE Chills” value (10 mg (N = 6)) of the same compound?
**A.** 0 n (%)

**Q.** What about the “TEAE Dizziness” value (10 mg (N = 6)) of the same compound?
**A.** 1 (17) n (%)

**Q.** And the “TEAE Dizziness postural” value (10 mg (N = 6))?
**A.** 2 (33) n (%)

**Q.** What about the “TEAE Dysgeusia” value (10 mg (N = 6)) of the same compound?
**A.** 0 n (%)

**Q.** And the “TEAE Fatigue” value (10 mg (N = 6))?
**A.** 0 n (%)

**Q.** And the “TEAE Feeling cold” value (10 mg (N = 6))?
**A.** 0 n (%)

**Q.** What about the “TEAE Feeling hot” value (10 mg (N = 6)) of the same compound?
**A.** 0 n (%)

**Q.** And the “TEAE Headache” value (10 mg (N = 6))?
**A.** 1 (17) n (%)

**Q.** What about the “TEAE Hematoma” value (10 mg (N = 6)) of the same compound?
**A.** 0 n (%)

**Q.** What about the “TEAE Hyperhidrosis” value (10 mg (N = 6)) of the same compound?
**A.** 1 (17) n (%)

**Q.** And the “TEAE Hypoesthesia” value (10 mg (N = 6))?
**A.** 0 n (%)

**Q.** What about the “TEAE Hypogeusia” value (10 mg (N = 6)) of the same compound?
**A.** 0 n (%)

**Q.** And the “TEAE Nausea” value (10 mg (N = 6))?
**A.** 1 (17) n (%)

**Q.** And the “TEAE Orthostatic hypotension” value (10 mg (N = 6))?
**A.** 2 (33) n (%)

**Q.** And the “TEAE Paresthesia” value (10 mg (N = 6))?
**A.** 1 (17) n (%)

**Q.** What about the “TEAE Pruritus” value (10 mg (N = 6)) of the same compound?
**A.** 1 (17) n (%)

**Q.** And the “TEAE Pyrexia” value (10 mg (N = 6))?
**A.** 5 (83) n (%)

**Q.** And the “TEAE Rhinitis” value (10 mg (N = 6))?
**A.** 2 (33) n (%)

**Q.** And the “TEAE Thermal burn” value (10 mg (N = 6))?
**A.** 0 n (%)

**Q.** And the “TEAE Thermohypoesthesia” value (10 mg (N = 6))?
**A.** 3 (50) n (%)

**Q.** And the “Total no. participants with AEs” value (10 mg (N = 6))?
**A.** 6 (100) n (%)

**Q.** What about the “TEAE Agusia” value (15 mg (N = 6)) of the same compound?
**A.** 0 n (%)

**Q.** And the “TEAE Back pain” value (15 mg (N = 6))?
**A.** 0 n (%)

**Q.** And the “TEAE Burning sensation” value (15 mg (N = 6))?
**A.** 0 n (%)

**Q.** And the “TEAE Chills” value (15 mg (N = 6))?
**A.** 0 n (%)

**Q.** And the “TEAE Dizziness” value (15 mg (N = 6))?
**A.** 1 (17) n (%)

**Q.** What about the “TEAE Dizziness postural” value (15 mg (N = 6)) of the same compound?
**A.** 1 (17) n (%)

**Q.** And the “TEAE Dysgeusia” value (15 mg (N = 6))?
**A.** 1 (17) n (%)

**Q.** And the “TEAE Fatigue” value (15 mg (N = 6))?
**A.** 0 n (%)

**Q.** What about the “TEAE Feeling cold” value (15 mg (N = 6)) of the same compound?
**A.** 4 (67) n (%)

**Q.** And the “TEAE Feeling hot” value (15 mg (N = 6))?
**A.** 5 (83) n (%)

**Q.** What about the “TEAE Headache” value (15 mg (N = 6)) of the same compound?
**A.** 0 n (%)

**Q.** And the “TEAE Hematoma” value (15 mg (N = 6))?
**A.** 0 n (%)

**Q.** What about the “TEAE Hyperhidrosis” value (15 mg (N = 6)) of the same compound?
**A.** 3 (50) n (%)

**Q.** And the “TEAE Hypoesthesia” value (15 mg (N = 6))?
**A.** 0 n (%)

**Q.** And the “TEAE Hypogeusia” value (15 mg (N = 6))?
**A.** 2 (33) n (%)

**Q.** And the “TEAE Nausea” value (15 mg (N = 6))?
**A.** 0 n (%)

**Q.** What about the “TEAE Paresthesia” value (15 mg (N = 6)) of the same compound?
**A.** 2 (33) n (%)

**Q.** What about the “TEAE Pruritus” value (15 mg (N = 6)) of the same compound?
**A.** 1 (17) n (%)

**Q.** And the “TEAE Pyrexia” value (15 mg (N = 6))?
**A.** 4 (67) n (%)

**Q.** What about the “TEAE Rhinitis” value (15 mg (N = 6)) of the same compound?
**A.** 0 n (%)

**Q.** And the “TEAE Thermal burn” value (15 mg (N = 6))?
**A.** 0 n (%)

**Q.** And the “TEAE Thermohypoesthesia” value (15 mg (N = 6))?
**A.** 5 (83) n (%)

**Q.** What about the “Total no. participants with AEs” value (15 mg (N = 6)) of the same compound?
**A.** 6 (100) n (%)

**Q.** What about the “TEAE Agusia” value (15 mg R (N = 6)) of the same compound?
**A.** 0 n (%)

**Q.** And the “TEAE Back pain” value (15 mg R (N = 6))?
**A.** 0 n (%)

**Q.** And the “TEAE Burning sensation” value (15 mg R (N = 6))?
**A.** 0 n (%)

**Q.** What about the “TEAE Chills” value (15 mg R (N = 6)) of the same compound?
**A.** 0 n (%)

**Q.** What about the “TEAE Dizziness” value (15 mg R (N = 6)) of the same compound?
**A.** 0 n (%)

**Q.** And the “TEAE Dizziness postural” value (15 mg R (N = 6))?
**A.** 0 n (%)

**Q.** What about the “TEAE Dysgeusia” value (15 mg R (N = 6)) of the same compound?
**A.** 0 n (%)

**Q.** What about the “TEAE Fatigue” value (15 mg R (N = 6)) of the same compound?
**A.** 0 n (%)

**Q.** And the “TEAE Feeling cold” value (15 mg R (N = 6))?
**A.** 3 (50) n (%)

**Q.** What about the “TEAE Feeling hot” value (15 mg R (N = 6)) of the same compound?
**A.** 3 (50) n (%)

**Q.** What about the “TEAE Headache” value (15 mg R (N = 6)) of the same compound?
**A.** 0 n (%)

**Q.** What about the “TEAE Hematoma” value (15 mg R (N = 6)) of the same compound?
**A.** 0 n (%)

**Q.** What about the “TEAE Hyperhidrosis” value (15 mg R (N = 6)) of the same compound?
**A.** 0 n (%)

**Q.** What about the “TEAE Hypoesthesia” value (15 mg R (N = 6)) of the same compound?
**A.** 1 (17) n (%)

**Q.** And the “TEAE Hypogeusia” value (15 mg R (N = 6))?
**A.** 0 n (%)

**Q.** What about the “TEAE Nausea” value (15 mg R (N = 6)) of the same compound?
**A.** 0 n (%)

**Q.** And the “TEAE Paresthesia” value (15 mg R (N = 6))?
**A.** 2 (33) n (%)

**Q.** What about the “TEAE Pruritus” value (15 mg R (N = 6)) of the same compound?
**A.** 0 n (%)

**Q.** And the “TEAE Pyrexia” value (15 mg R (N = 6))?
**A.** 2 (33) n (%)

**Q.** What about the “TEAE Rhinitis” value (15 mg R (N = 6)) of the same compound?
**A.** 0 n (%)

**Q.** What about the “TEAE Thermal burn” value (15 mg R (N = 6)) of the same compound?
**A.** 0 n (%)

**Q.** And the “TEAE Thermohypoesthesia” value (15 mg R (N = 6))?
**A.** 2 (33) n (%)

**Q.** And the “Total no. participants with AEs” value (15 mg R (N = 6))?
**A.** 6 (100) n (%)

**Q.** And the “TEAE Agusia” value (30 mg (N = 5))?
**A.** 0 n (%)

**Q.** What about the “TEAE Back pain” value (30 mg (N = 5)) of the same compound?
**A.** 2 (40) n (%)
